This is a sample that favours compounds with a hit; in the whole collection about 2.9% have one here.
CendR NRP1 mod: modulators of CendR peptide binding to NRP-1, primary screen, biochemical, fluorescence polarization, uHTS; Neuropilin-1 (Homo sapiens), O14786; FAM-RPARPAR peptide binding to NRP-1; inhibition, % at 25 µM; 360,000 tested, 0.85% active;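 active means inhibition or corrected inhibition above about 18%, plus a signal ratio from 0.5 to 1.5, limit read from the data, passing the limit was not always enough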
CRFR2-BP antag: antagonists of CRF-BP/CRF-R2 complex, primary screen, cell-based, HEK293, calcium dye fluorescence, uHTS; AID 588475, 2011; inhibition, % at 11.8 µM; 350,000 tested, 0.59% active; CRF-induced calcium fluorescence;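 active means inhibition of the ligand-induced calcium signal above about 50% at the single tested concentration, limit read from the data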
DDE Tn6 FP inh: inhibitors of Tn6 peptide binding to fibrin DD(E), primary screen, biochemical, fluorescence polarization, human fibrin, Tn6 probe. 370,000 tested, 0.21% active. Fibrin DD(E) TRITC-Tn6 fluorescence polarization displacement. AID 720509, 2013. inhibition, % at 8.3 µM. Fibrinogen beta chain (Homo sapiens), P02675;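 active means inhibition above a per-campaign cutoff: mean of compounds within control limits plus 3 SD, cut at about 15% in these data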
Target sequence (P02675 whole entry, looked up): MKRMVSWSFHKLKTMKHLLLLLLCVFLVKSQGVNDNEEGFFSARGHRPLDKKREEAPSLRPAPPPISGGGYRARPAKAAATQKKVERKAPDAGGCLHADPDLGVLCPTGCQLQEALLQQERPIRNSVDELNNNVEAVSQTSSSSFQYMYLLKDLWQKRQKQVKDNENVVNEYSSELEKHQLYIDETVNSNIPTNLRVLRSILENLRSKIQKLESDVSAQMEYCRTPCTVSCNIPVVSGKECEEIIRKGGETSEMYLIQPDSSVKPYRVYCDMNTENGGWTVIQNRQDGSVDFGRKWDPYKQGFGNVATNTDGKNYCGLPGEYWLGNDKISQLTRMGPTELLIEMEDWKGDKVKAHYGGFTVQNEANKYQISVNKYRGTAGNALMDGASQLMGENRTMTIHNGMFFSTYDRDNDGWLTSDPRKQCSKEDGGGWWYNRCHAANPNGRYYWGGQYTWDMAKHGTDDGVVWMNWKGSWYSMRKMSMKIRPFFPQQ
KLK7 zymogen act: proKLK7 zymogen activators, primary screen, biochemical, fluorescence intensity; Kallikrein-7 (Homo sapiens), P49862; purified proKLK7, EDANS-DABCYL substrate fluorescence; 100% is mature enzyme control, 0% vehicle; activation, % at 7 µM; 370,000 tested, 0.9% active; AID 652039, 2013;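 active means activation above the mean of all tested compounds plus 3 SD, computed per campaign excluding outliers beyond control limits, cut at about 13% in these data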
Target sequence (P49862 whole entry, looked up): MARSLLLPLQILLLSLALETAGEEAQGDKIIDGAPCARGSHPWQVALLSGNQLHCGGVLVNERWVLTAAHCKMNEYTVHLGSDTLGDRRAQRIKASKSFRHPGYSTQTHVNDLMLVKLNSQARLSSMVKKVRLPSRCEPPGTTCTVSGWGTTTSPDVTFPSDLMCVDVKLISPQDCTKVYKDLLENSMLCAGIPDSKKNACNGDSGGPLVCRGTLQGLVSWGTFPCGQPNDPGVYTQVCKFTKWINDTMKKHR
CRFR2-BP ag: agonists of CRF-BP/CRF-R2 complex, primary screen, cell-based, HEK293, calcium dye fluorescence, uHTS; calcium dye fluorescence (FLIPR); percent of saturating CRF peptide response; activation, % at 13.2 µM; 350,000 tested, 0.46% active; AID 588473, 2011;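 active means activation of at least 50%, plus an integration ratio under a set limit after plate pattern correction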
Tn7 DDE FP: inhibitors of Tn7 peptide binding to fibrin DD(E), primary screen, biochemical, fluorescence polarization, human fibrin, Tn7 probe; 370,000 tested, 0.13% active; FP displacement of FITC-Tn7 peptide from fibrin DD(E); 0% = median of compound wells per plate; inhibition, % at 8.3 µM; Fibrinogen beta chain (Homo sapiens), P02675;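 active means inhibition above the mean of compounds falling within the control limits plus 3 SD of them, cut at about 14% in these data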
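Test system: human clot-derived fibrin DD(E) complex / Quantity: 2 µM final DD(E) protein / Incubation: 10 min plus 3 h, room temperature / Measured by: fluorescence polarization / Benchmarks: high control of 10 µM Aha-Tn7 peptide / Replicates: singlicate testing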
Tn6 DDE ctr: DD(E)-Tn6 binding inhibition, counter-screen; shares compounds with DDE Tn6 FP inh; 680 tested, 2% active; Fibrin DD(E), TRITC-Tn6 fluorescence polarization displacement; 0% = median of compound wells, not DMSO; inhibition, % at 8.3 µM;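 active means inhibition above the mean of test compounds lying between the control limits plus 3 SD of those, cut at about 14% in these data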
DDE Tn6 confirm: inhibitors of Tn6 peptide binding to fibrin DD(E), confirmation, biochemical, fluorescence polarization, human fibrin, Tn6 probe. shares compounds with DDE Tn6 FP inh. FP displacement of TRITC-Tn6 peptide from DD(E); 0% = per-plate median of test wells. inhibition, % at 8.3 µM. 680 tested, 10% active. AID 720631, 2013;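 active means inhibition above the mean of compounds lying within the control limits plus 3 SD, cut at about 16% in these data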
Of the large screens only hits and unclear results are named; the others gave an inactive call (follow-up assays come after a bar, where shown).

Cc1cc2ccccc2n1CCNC(=O)C1CCCCC1	DDE Tn6 FP inh 39 | Tn6 DDE ctr inactive | DDE Tn6 confirm inactive
O=C(COc1ccccc1)Nc1cccc(-c2nc3cc4ccccc4cc3[nH]2)c1	DDE Tn6 FP inh 87 | Tn6 DDE ctr inactive | DDE Tn6 confirm 25
COc1ccc(NC(=O)C(c2cc3c(cc2[N+](=O)[O-])OCO3)N(C)Cc2ccccc2)cc1 (stereo not drawn)	DDE Tn6 FP inh 31 | Tn6 DDE ctr inactive | DDE Tn6 confirm inactive
COc1cc(NC(=O)C2CCCN(S(=O)(=O)c3cccc4cccnc34)C2)cc(OC)c1 (stereo not drawn)	none (no result: CendR NRP1 mod, CRFR2-BP antag, CRFR2-BP ag)
CCOc1ccc(-n2c(COc3ccc(Cl)cc3)nnc2SCC(=O)Nc2ccc(OCc3ccccc3)cc2)cc1	none (no result: CendR NRP1 mod, CRFR2-BP antag, CRFR2-BP ag)
CCOC(=O)c1cc2c(=Cc3ccc(N(C)C)cc3)c3ccccc3n2[n+]1C	DDE Tn6 FP inh 22 | Tn6 DDE ctr inactive | DDE Tn6 confirm inactive
COc1ccc(S(=O)(=O)N(C)CC(=O)Nc2ccccc2OC)cc1	DDE Tn6 FP inh 23 | Tn6 DDE ctr inactive | DDE Tn6 confirm inactive
N#CC(C#N)=C1C=C2C=C(N3CCCCCC3)CCC2CC1 (stereo not drawn)	DDE Tn6 FP inh 18, CRFR2-BP ag 216 | Tn6 DDE ctr 53 | DDE Tn6 confirm inactive
COc1ccc(C(=O)NC(=S)NNC(=O)c2ccco2)cc1	none
O=C(CSc1nnc(-c2ccccn2)n1Cc1ccco1)Nc1ccc2c(c1)OCO2	DDE Tn6 FP inh 15 | Tn6 DDE ctr inactive | DDE Tn6 confirm inactive
COc1cccc(C(=O)Nc2cccc(C(C)=O)c2)c1	none
N#Cc1cccc(Cn2ccc3ccc(-c4ccc5ccn(Cc6ccccc6)c5c4)cc32)c1	none (no result: CendR NRP1 mod, CRFR2-BP antag, CRFR2-BP ag)
Nn1c(SCC(=O)N2CCOCC2)nnc1-c1cc(-c2ccc(F)cc2)n[nH]1	DDE Tn6 FP inh 16 (no result: CendR NRP1 mod, CRFR2-BP antag, CRFR2-BP ag) | Tn6 DDE ctr inactive | DDE Tn6 confirm inactive
CCC(C)c1ccccc1NC(=O)CN1CCN(C/C=C/c2ccccc2)CC1 (stereo not drawn)	DDE Tn6 FP inh 16 | Tn6 DDE ctr inactive | DDE Tn6 confirm inactive
CC(C)(C)c1ccc(NC(=O)CCNC(=O)c2ccco2)cc1	DDE Tn6 FP inh 15 | Tn6 DDE ctr inactive | DDE Tn6 confirm inactive
C[C@H]1COc2cc(Br)ccc2S(=O)(=O)N1Cc1cn(Cc2ccc(C(F)(F)F)cc2)nn1	none (no result: CendR NRP1 mod, CRFR2-BP antag, CRFR2-BP ag)
COC(=O)[C@]12C[C@H](CC(=O)NCc3cccc(C(F)(F)F)c3)C(=O)N(Cc3ccc4c(c3)OCO4)C1=C[C@H](C(C)(C)C)O[C@@H]2C	none (no result: CendR NRP1 mod, CRFR2-BP antag, CRFR2-BP ag)
Cc1ccc2c(c1)N(Cc1ccccn1)C(=O)C(C)O2 (stereo not drawn)	DDE Tn6 FP inh 17 | Tn6 DDE ctr inactive | DDE Tn6 confirm inactive
Cc1ccsc1C=Nn1c(-c2n[nH]c3c2CCC3)n[nH]c1=S	none (no result: CendR NRP1 mod, CRFR2-BP antag, CRFR2-BP ag)
O=C(Nc1ccc(S(=O)(=O)Nc2ncccn2)cc1)C1CC(=O)N(c2ccc(Cl)cc2)C1 (stereo not drawn)	DDE Tn6 FP inh 17 | Tn6 DDE ctr inactive | DDE Tn6 confirm inactive
CCN(CC)C(=O)COc1c(-c2ccco2)oc2ccccc2c1=O	none
COc1cc(OC)cc(C(=O)N(CN2CCCC2=O)c2ccccc2OC)c1	DDE Tn6 FP inh 16 | Tn6 DDE ctr inactive | DDE Tn6 confirm inactive
Cc1ccc(CN2CCC2(C)C(=O)NC(C)C)cc1 (stereo not drawn)	none (no result: CRFR2-BP antag, CRFR2-BP ag)
COc1ccc(NC(=O)CC(C)(C)C)c([N+](=O)[O-])c1	DDE Tn6 FP inh 16 | Tn6 DDE ctr inactive | DDE Tn6 confirm inactive
COC(=O)[C@]12C[C@H](CC(=O)NCc3ccc(OC)c(OC)c3)C(=O)N(Cc3cccc4ccccc34)C1=C[C@H](COCc1ccccc1)O[C@@H]2C	none (no result: CendR NRP1 mod, CRFR2-BP antag, CRFR2-BP ag)
Cc1n[nH]c(C)c1CCC(=O)N/N=C/c1cccs1	none
O=C(NCc1cccc(C(F)(F)F)c1)O[C@H]1CC[C@@]23CCCN2C(=O)CCC[C@H]3C1	none (no result: CendR NRP1 mod, CRFR2-BP antag, KLK7 zymogen act, CRFR2-BP ag)
COC(=O)C1CN(C2CCCC2)CCS(=O)(=O)N1Cc1ccc(OC)cc1 (stereo not drawn)	none (no result: CendR NRP1 mod, CRFR2-BP antag, CRFR2-BP ag)
O=c1c2cccnc2[nH]c(=S)n1CCCN1CCN(c2ccccc2F)CC1	DDE Tn6 FP inh 17 | Tn6 DDE ctr inactive | DDE Tn6 confirm inactive
Oc1ccccc1C1CC(c2cccs2)=NC(c2cccc(Br)c2)N1 (stereo not drawn)	DDE Tn6 FP inh 105 | Tn6 DDE ctr inactive | DDE Tn6 confirm inactive
Cc1onc(-c2ccc(Cl)cc2)c1-c1ccn(S(=O)(=O)c2ccccc2Cl)n1	none (no result: CendR NRP1 mod, CRFR2-BP antag, CRFR2-BP ag)
O=C(COC(=O)c1ccc(Sc2ncn[nH]2)c([N+](=O)[O-])c1)Nc1cccc(Cl)c1F	DDE Tn6 FP inh 16 (no result: CendR NRP1 mod, CRFR2-BP antag, CRFR2-BP ag) | Tn6 DDE ctr inactive | DDE Tn6 confirm inactive
COc1ccc(CCNC(=O)Nc2ccc3c(c2)[C@]2(CC(=O)N(CC(C)C)C2c2ccccc2)C(=O)N3C)cc1OC (stereo partly drawn)	none (no result: CendR NRP1 mod, CRFR2-BP antag, CRFR2-BP ag)
O=C(CSc1ccc(-c2ccccc2)nn1)N1CCN(c2ccccc2)CC1	none
COC(=O)CSc1nnc(-c2ccc(NS(=O)(=O)c3ccc(C)c(C)c3)cc2)o1	none (no result: CendR NRP1 mod, CRFR2-BP antag, CRFR2-BP ag)
COC(=O)c1cc(-c2c(C)noc2C)c(=O)n2c1CCC2	none (no result: CendR NRP1 mod, CRFR2-BP antag, CRFR2-BP ag)
COc1cc(SC)ccc1C(=O)Nc1ccc(Br)cn1	none
Nc1sccc1C(=O)c1ccccc1	DDE Tn6 FP inh 15 (no result: CendR NRP1 mod) | Tn6 DDE ctr inactive | DDE Tn6 confirm inactive
C/C=C(\C)C(=O)OC(C)(C)[C@@H]1Cc2cc3ccc(=O)oc3cc2O1	none
Cc1ccc(O)c(N=Nc2ccccc2)n1	DDE Tn6 FP inh 16 | Tn6 DDE ctr inactive | DDE Tn6 confirm inactive
Cc1c(CN2CCC(C(=O)Nc3ccc(Oc4ccccc4)nc3)CC2)cnn1C	DDE Tn6 FP inh 15 | Tn6 DDE ctr inactive | DDE Tn6 confirm inactive
CC[C@H]1C=C[C@@H](C(=O)NS(=O)(=O)c2ccc(C)cc2)N(C(C)=O)C1	none (no result: CendR NRP1 mod, CRFR2-BP antag, CRFR2-BP ag)
CCOC(=O)Cc1cc(-c2ccc(F)cc2)nc2ccc3ccccc3c12	DDE Tn6 FP inh 16 | Tn6 DDE ctr inactive | DDE Tn6 confirm inactive

Bioassay records as filed in PubChem BioAssay.
